What was measured:
potassium channel = details: read-out: in vitro IC50; electrophysiology; cited from earlier work
[1] = test system: voltage-gated K^+ channels; assay: dynamic brain PET imaging and pharmacokinetic modeling in nonhuman primates; assay type: in vivo, rhesus macaques
Outline: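 Two male rhesus macaques (10 and 14 years; one with a prior craniotomy injury) each had two baseline scans. Tracer (291.5–330.1 MBq; 90.3–247.5 GBq/μmol) was infused over 3 min into the saphenous vein, followed by a saline flush, with 180 min list-mode PET/CT under isoflurane. Ten regional TACs were taken in MRI-template space. 1T and 2T models with metabolite-corrected input gave K1 and VT (AIC comparison), with Logan and MA1 also tested.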

[2] = test system: voltage-gated K^+ channels; assay: Guo graphical comparison of regional VT between tracers in nonhuman primates; assay type: in vivo, rhesus macaques; details: for slope of VT correlation plot (Guo method; in vivo affinity ratio): both monkeys combined
Outline: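 Per animal, regional VT of the test tracer (mean of two baseline scans) was regressed against regional VT of each reference 4-aminopyridine tracer. Linearity indicated a shared target, the y-intercept sign indicated relative signal-to-noise, and the slope with measured plasma-free fractions gave the in vivo affinity ratio. Pearson r was used, with Fisher-transformation t-distribution p-values for the regression and intercept.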

[3] = test system: voltage-gated K^+ channels; assay: PET imaging and ex vivo γ counting of brain and blood in healthy rats; design: species or system Sprague Dawley rats
Outline: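 Six–eight-week-old male and female Sprague Dawley rats received ~14.8 MBq tracer by tail vein, alone or with 5 mg/kg cold test compound (5–10 mg/kg in the ex vivo legend), in saline containing ≤10% […]. Rats underwent 60 min PET/CT under 2% isoflurane. Blood (cardiac puncture) and brain were then collected, weighed and γ-counted to give SUV ratios. Imaging used 4 rats; γ-counting used 15. Data are mean ± SD.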

[4] = arterial blood and radiometabolite analysis in nonhuman primates; assay type: in vivo, rhesus macaques
Outline: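 Rhesus macaques were sedated with ketamine/xylazine IM and kept on isoflurane. Arterial blood was sampled manually via a posterior tibial catheter throughout PET to measure whole-blood and plasma radioactivity. Plasma from 3–120 min was filtered through a 10K filter (21 000 rcf, 8 °C, 15 min) and run on C18 radioHPLC in pH 12 phosphate/NaOH:MeCN 96:4 to obtain the parent fraction. Plasma-free fraction was measured in triplicate.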

Row | Compound | IC50 (potassium channel) [µM] | visibility of minor focal brain lesion on PET images ([1]; monkey 2 (M2), craniotomy site) | whole brain SUV ([1]; monkey brain, 3 min) | K1 (rate constant for transfer from plasma to brain tissue) ([1]; monkey whole brain, 1T2k1v model) [mL/min/cc] | total volume of distribution (VT) ([1]; striatum, monkey 1, 1T2k1v) [mL/cc] | total volume of distribution (VT) ([1]; striatum, monkey 2, 1T2k1v) [mL/cc] | total volume of distribution (VT) ([1]; white matter, monkey 1, 1T2k1v) [mL/cc] | total volume of distribution (VT) ([1]; white matter, monkey 2, 1T2k1v) [mL/cc] | slope of VT correlation plot (Guo method; in vivo affinity ratio) ([2]; vs [^11C]3MeO4AP, p < 0.0001) | intercept of Guo plot (relative specific binding) ([2]; vs [^11C]3MeO4AP, p = 0.31) | slope of VT correlation plot (Guo method; in vivo affinity ratio) ([2]; vs [^18F]3F4AP, p = 0.0001) | intercept of Guo plot (relative specific binding) ([2]; vs [^18F]3F4AP, p = 0.91) | increase of whole brain to blood SUVR, coinjection group vs baseline group ([3]; 60 min, p = 0.017) [%] | time of peak radioactivity in the brain ([3]; PET brain time-activity curve) [min] | fraction unbound ([4]; male, rhesus monkey, arterial plasma) | time for WB to PL ratio to reach a plateau ([4]; monkey arterial blood) [min] | activity attributable to parent tracer in plasma (radioHPLC) ([4]; monkey arterial plasma, after 90 min) [%] | WB to PL radioactivity concentration ratio ([4]; monkey, 1 min postinjection, across all studies)
1 | Cc1cnccc1N [3Me4AP, 3-methyl-4-aminopyridine] | 40 | – | – | – | – | – | – | – | – | – | – | – | – | – | – | – | – | –
2 | [11CH3]c1cnccc1N [[^11C]3Me4AP, 3-[^11C]Methyl-4-aminopyridine] | – | not visible | 0.7 | ~0.035 | 4.67 | 4.68 | 3.61 | 3.78 | 0.73 | 0.67 | 1.93 | 0.10 | 43 | ≤ 3 | 0.94 ± 0.03 | ≤ 1 | ~90 | 1.28 ± 0.01

Reference: publication PMC9732819 (ACS Chemical Neuroscience, 2022)
